Results from different studies.
Protocols differ between the studies behind these lines.
Target: Serine/threonine-protein kinase SIK3 (SIK3, Homo sapiens, UniProt Q9Y2K2)

COc1cc(/C=C/C(=O)CC(=O)/C=C/c2ccc(O)c(OC)c2)ccc1O — activity vs control (enzyme activity, inhibitor; 1 µM): 91%
Cc1sc(C(=O)NC2COC2)cc1-n1cc(NC(=O)Nc2c(F)cccc2Cl)cn1 — remaining activity (enzyme activity, inhibitor; 10 µM): 86.9%
Nc1ncnc2occ(-c3ccc(NC(=O)Nc4cc(C(F)(F)F)ccc4F)cc3)c12 — remaining signal (cell-free assay, inhibitor; 20 µM): 76%
CC(C)(C)c1nc(-c2cccc(NS(=O)(=O)c3c(F)cccc3F)c2F)c(-c2ccnc(N)n2)s1 — remaining activity (enzyme activity, inhibitor, radiometric; 1 µM): 60%
COc1cc(Nc2cnc(C#N)c(O[C@H](C)CN(C)C)n2)ncc1-c1cnn(C)c1 — remaining activity (enzyme activity, inhibitor, radiometric; 1 µM): 89%
O=S(=O)(NC1CCC(c2cc(F)ccc2F)(S(=O)(=O)c2ccc(Cl)cc2)CC1)C(F)(F)F (stereo not drawn) — remaining binding (cell-free assay, competition with immobilised ligand; 1 µM): 100%
FC(F)(F)Oc1cccc(-c2cnc3ccc(-c4ccncc4)nn23)c1 — activity vs control (enzyme activity, inhibitor, radiometric; 5 µM): 102%
CC(C)(C)c1nc2c(s1)c1nc(N)ncc1c1ccc(NS(=O)(=O)c3c(F)cccc3F)c(F)c12 — remaining activity (enzyme activity, inhibitor, radiometric; 1 µM): 98%
Cc1ccc(C(=O)Nc2ccc(CN3CCN(C)CC3)c(C(F)(F)F)c2)cc1C#Cc1cnc2cccnn12 — remaining activity (enzyme activity, inhibitor; 23.5 nM): 87%
COc1cc(Cl)c(C(=O)N[C@@H](CN[C@H]2CC[C@@H](N)CC2)Cc2ccc(C#N)cc2)cc1-c1ccc(CN[C@H](C)c2ccc(C)cc2)o1 — remaining activity (enzyme activity, inhibitor; 1 µM): 102%
O=C(Nc1cnn(-c2csc(C(=O)NC3COC3)c2)c1)Nc1c(F)cccc1Cl — remaining activity (enzyme activity, inhibitor; 5 µM): 94.5%
CN(C(=O)c1ccccc1)c1cc(N(C)c2ccc3c(c2)CCc2ccc(C(=O)NCCN4CCOCC4)cc2C3=O)ccc1F — remaining binding (cell-free assay, competition with immobilised ligand; 1 µM): 74%
